The text below walks through data of ChEMBL document CHEMBL1143168, “Conformational preferences of natural and C3-modified epothilones in aqueous solution” (J Med Chem, 2008).

pEC50, pIC50: −log10 of the molar value.

In general, pIC50 refers to −log10 of the IC50, conventionally taken in molar units. Lower therefore signals a high IC50. Broadly, the pEC50 is the negative decadic logarithm of the EC50, by convention in mol/L.

The test system of one assay is MCF7. Nature of the assay: Antiproliferative activity against human MCF7 cells after 72 hrs by methylene blue staining. The assay is classed as functional, cell-based. Conditions: MCF7, 72 h. The gist of the method:
(§1)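 Human cancer cell lines exposed to compound for 72 h. Cells then fixed and total protein quantified by methylene blue staining. IC50 taken as concentration giving 50% growth inhibition.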

A short description of assay [1]: Antiproliferative activity against human PC3M cells after 72 hrs by methylene blue staining. The assay is classed as functional, cell-based. Particulars: PC-3M. The gist of the method: as §1
For a further assay, the system named is HCT-116. Description: Antiproliferative activity against human HCT116 cells after 72 hrs by methylene blue staining. Particulars: HCT-116, 72 h. The class given is functional, cell-based. The gist of the method: as §1
The nature of assay [2]: Induction of pig brain alpha-beta-tubulin polymerization. On the set-up: species or system Sus scrofa. The gist of the method: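 Porcine brain tubulin at 10 µM. Polymerization followed by turbidity at 340 nm until a stable A340 plateau (equilibrium between soluble and polymerized tubulin). EC50 is the concentration inducing 50% of the maximum achievable polymerization. The maximum is the plateau beyond which higher compound concentration gives no further A340 increase.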

For the molecule `C/C(=C\c1csc(C)n1)[C@@H]1C[C@@H]2O[C@@H]2CCC[C@H](C)[C@H](O)[C@@H](C)C(=O)C(C)(C)[C@@H](O)CC(=O)O1` [EPOTHILONE A], the figures for the pIC50 (in the assay on MCF7; in assay [1]; in the assay with HCT-116) were 8.54, 8.19 and 8.55, respectively. The molecule further had a pEC50 in assay [2] of 5.34.
As for `C/C(=C\c1csc(C)n1)[C@@H]1C[C@@H]2O[C@@H]2CCC[C@H](C)[C@H](O)[C@@H](C)C(=O)C(C)(C)CCC(=O)O1` [3-DEOXY-EPO A], the results for the pIC50 (in the assay with MCF7; in assay [1]; with HCT-116) were 7.23, 7.10 and 7.07, respectively. In addition, the pEC50 in assay [2] is 5.25.
Regarding `C/C(=C\c1csc(C)n1)[C@@H]1C[C@@H]2O[C@@H]2CCC[C@H](C)[C@H](O)[C@@H](C)C(=O)C(C)(C)/C=C/C(=O)O1` [3-DEOXY-2,3-DIDEHYDRO-EPO A], the values for the pIC50 (in the assay on MCF7; in assay [1]; in the assay with HCT-116) were 8.06, 7.61 and 7.79, respectively. Also, the pEC50 in assay [2] is 5.32.
